# According to ChEMBL document CHEMBL4513216, “Probing the Open Global Health Chemical Diversity Library for Multistage-Active Starting Points for Next-Generation Antimalarials” (ACS Infect Dis, 2020):
# Assay: Toxicity liver stage against HepG2, at 10uM
# Type: cell-based
# Parameters: test concentration 10 uM, cell line HepG2-A16-CD81EGFP
# Details: human, HepG2-A16-CD81EGFP cells; read-out: INHIBITION
# How it was run: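 Uninfected HepG2-A16-CD81EGFP cells, 3 × 10^3 per well, 1536-well, plated on prespotted compound at 10 μM final, parasite-free screening media added to match infected plates; puromycin 10 μM positive, DMSO 0.5% negative; run in parallel with 48 h PbLuc assay at 37 °C, 5% CO2; viability by CellTiter-Glo luminescence, normalized to controls.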
row,Structure (SMILES),cytotoxicity at 10 µM [%]
1,Cc1ccc(S(=O)(=O)NC[C@H]2OC[C@@H](NCc3cccnc3)[C@@H]2O)cc1,1.32
2,CCOc1ccc(C(=O)Nc2c(C)nc3ccccn3c2=O)cc1,11.9
3,CNC(=O)[C@@H]1[C@@H](c2ccccc2)CN2CCN(Cc3ccco3)C[C@H]12,-1.94
4,O=S(=O)(c1cccnc1)N1CCN(Cc2nc(-c3cccs3)cs2)CC1,27.8
5,COCCN(Cc1ccoc1)C(=O)CSc1ccc(F)cc1,1.04
6,COc1ccc(-c2cnc3n2CCNC32CCN(S(C)(=O)=O)CC2)cc1,-2.72
7,CCN(CC)c1ccc2ccc(C(=O)N(C)C)cn12,0.626
8,Cc1ccc(NC(=O)Nc2cnc(N3CCN(C)CC3)nc2)c(Cl)c1,6.07
9,CCS(=O)(=O)N1CCCCC1c1nc(C(C)C)no1 (centres undefined),13.6
10,O=C(CCN1CCc2ccccc21)N1C[C@@H](O)[C@H](N2CCCC2)C1,-17.8
11,CN(C)CCn1c([C@H]2CCCO2)cc2cccnc21,17.1
12,CCCn1ncc(CN2C[C@@H]3CCCN3C[C@@H]2CCSC)c1C,4.06
13,CCn1cnnc1CNC(=O)c1ccc(Br)cc1F,-18.2
14,CC(C)(C)c1cn2c(n1)C(CNCc1ccccn1)CCC2 (centres undefined),-9.5
15,CC(CCc1cccc(F)c1)NC(=O)NCc1ncnn1C (centres undefined),12.2
16,CC(=O)c1cc(Br)cc(F)c1OCC(=O)NC(C)C,-9.46
17,N#Cc1cc(C(F)(F)F)ccc1NCC1CCS(=O)(=O)CC1,10.2
18,Cc1cc(C(=O)N2CCN(C(=O)CCC3CCCCC3)CC2)n(C)n1,-3.06
19,N#Cc1ccc(NCc2cccnc2N2CCC(C(N)=O)CC2)cn1,-47.9
20,CCC(CC)(CNC(=O)OC(C)(C)C)NC(=O)C1CCCO1 (centres undefined),1.41
21,CCOc1cc(NC(=O)N2CCC(c3nnc[nH]3)CC2)ccc1C,14.5
22,N#Cc1ccc(N2CCC(OC3CCOCC3)CC2)cc1Cl,1

row,Structure (SMILES),cytotoxicity at 10 µM [%]
1,Cc1nc(CCCNC(=O)Nc2ccc(F)cc2F)n[nH]1,-2.9
2,Cc1cc(NC(=O)NCc2ccc(C)s2)no1,-5.29
3,COc1ccc(NCc2c[nH]nc2-c2cccnc2)cc1,-16.8
4,CC(N1CCN(C(=O)NCc2cccc(C#N)c2)CC1)C(F)(F)F (centres undefined),6.31
5,Cc1nc(N2CCC(CN3CCCC3)CC2)c2cnn(C)c2n1,8.39
6,Cc1nn(C)c(C)c1OCC(=O)NCC(O)c1ccccc1F (centres undefined),0.621
7,CC1CCN(CCNC(=O)Nc2ccc(F)cc2Cl)CC1,4.68
8,CS(=O)(=O)N1CCN(Cc2csc(-c3ncccn3)n2)CC1,-4.71
9,O=C(CN1CCC(C(=O)c2cc(F)ccc2F)CC1)NC1CC1,-6.04
10,CC(C)COCCC(=O)NCCC(=O)N1CCN(c2ccccn2)CC1,9.46
11,CCn1cc(CNc2ccc(N(C)CCOC)cn2)cn1,-8.16
12,CSCC(C)(O)CNc1cccc(F)c1C#N (centres undefined),0.462
13,Cc1nn(C)c(C)c1CCC(=O)NCc1cccnc1OC1CCCC1,-4.38
14,CCC(CNC(=O)Cc1c(C)noc1C)N1CCCC1 (centres undefined),-46.3
15,O=C(O)c1ccnc(SCC(F)(F)F)c1,-17.6
16,Clc1snnc1CN1CCN(c2nccs2)CC1,-43.9
17,CCN(CC)C(C(=O)Nc1ccc2c(c1)CCC(=O)N2)c1ccccc1 (centres undefined),7.18
18,COc1ccc(C(C)N2CCC(NS(C)(=O)=O)CC2)cc1Cl (centres undefined),-41.2
19,CN(C)Cc1nc(C(C)(C)NC(=O)c2ccnn2C)no1,0.966
20,Cn1cnc2c1CCN(CC(O)c1ccc(S(C)(=O)=O)cc1)C2 (centres undefined),-3.3
21,CN(Cc1ccc(Cl)c(F)c1)C(=O)CCc1ccncc1,3.31
22,Cc1cnn(C2CN(Cc3ccc4c(c3)OCCO4)C2)c1,16.3

row,Structure (SMILES),cytotoxicity at 10 µM [%]
1,Cc1oncc1C(=O)N1CC[C@H]2[C@@H]1CCC(=O)N2CC1CCOCC1,4.33
2,CC(C)CN1C[C@H]2N(c3ncccn3)CCC[C@@]2(C(=O)NCC2CC2)C1,-94.6
3,Cc1cnc(C(=O)N2CC[C@@H]3CN(c4ncccn4)CCO[C@@H]3C2)cn1,-75.2
4,Cc1cccc(CN2CC[C@H]3C[C@H](C)O[C@@H]3C2)n1,-78.6
5,COCC(=O)N1CCC2(CCN(Cc3ccccn3)CC2)CC1,-6.62
6,CC(C)(C)CCNc1nccc(-c2c[nH][nH]c2=O)n1,-5.25
7,NS(=O)(=O)NCc1cc(-c2ccc(C(F)(F)F)cc2)n[nH]1,-6.11
8,NC(=O)C1CCN(c2nccc(-c3c[nH]nc3C3CCCCC3)n2)CC1,-10.6
9,O=C1CC(NCc2cnc(C3CCCCC3)nc2)CN1c1ccccc1 (centres undefined),-6.8
10,CN(C)C(=O)COc1ccccc1CN1CCCC2(C1)CN(C)C(=O)O2 (centres undefined),0.224
11,CCC[C@H]1CN(S(=O)(=O)c2cc(C)ccc2C)C[C@@H]1N,10.3
12,NC(=O)[C@@H]1CCCN1C(=O)c1cn(C/C=C/c2ccccc2)nn1,2.32
13,CCCN1CCc2[nH]cnc2C12CCN(C(=O)Cn1ccnc1C)CC2,13.7
14,CC(c1nncn1C)n1cc(-c2cc(CN3CCCC3)cs2)nn1 (centres undefined),2.04
15,c1ccc(Oc2ccc(OC34CCCN(CC3)C4)cc2)cc1 (centres undefined),0.741
16,CN(C)[C@H]1CCCCN(Cc2cnc(NCc3ccccc3)nc2)C1,0.166
17,N#Cc1ccnc(N2CCC(NCCN3CCCC3)CC2)c1,-53
18,O=C(c1cccc(-c2ncc[nH]2)c1)N1CCC(N2CCCC(O)C2)CC1 (centres undefined),6.42
19,CCOc1cccc(C2CC(=O)NCc3nc(N4CCCC4)sc32)c1 (centres undefined),-2.53
20,O=C(Cc1c[nH]c(=O)[nH]c1=O)N1CCCCC1CCc1cccc(O)c1 (centres undefined),14.5
21,CCCC(=O)Nc1cc(C(=O)NC(C)Cc2ccncc2)ccc1C (centres undefined),2.52
22,COc1ccc(C)cc1C(=O)N1C[C@@H](CN(C)CCO)[C@@H](CO)C1,-0.828

row,Structure (SMILES),cytotoxicity at 10 µM [%]
1,CCC(CO)N(Cc1ccncc1)Cc1c[nH]nc1-c1ccc(F)cc1 (centres undefined),-5.5
2,CCSc1ncc(CN2CCN(c3nc(C)ncc3C)CC2)cn1,27.3
3,O=c1[nH]c2cc3c(cc2cc1CN1CCCC1c1ccccn1)CCC3 (centres undefined),-2.11
4,O=C(C1CCS(=O)(=O)CC1)N1CCC(Cc2ccc(F)cc2)CC1,-41.9
5,CCC(c1nc(C(C)C)nn1-c1ccncc1C)n1cccn1 (centres undefined),-13.9
6,Cc1ccc(OCC2CCCN(C(=O)CN3CCOCC3)C2)cc1 (centres undefined),-25.6
7,COCc1noc(-c2ccc(N(C)Cc3c(C)n[nH]c3C)nc2)n1,0.897
8,CC(C)[C@H]1CN(Cc2c[nH]cn2)C[C@@H]1NC(=O)CC1CCC1,-39
9,O[C@]12CCNC[C@H]1CN(c1ccnc3ccccc13)CC2,8.33
10,COCCN1CC2(CCCN(C(=O)NCCc3cccs3)C2)CCC1=O (centres undefined),-8.14
11,CCNC(=O)C1CCN(c2cc(-c3ccccc3)nc3cc(C)nn23)C1 (centres undefined),-2.97
12,CCc1ncc(CN2CCC3(CCCN(CC4CCC4)C3)C2)cn1 (centres undefined),-7.07
13,CCN(C)C[C@@H]1CN(S(=O)(=O)c2cccc(Cl)c2)C[C@@H]1CO,-8.3
14,Cc1ccccc1CC1(CO)CCCN(c2ncccc2C#N)C1 (centres undefined),-1.16
15,CCn1cc(CN2CCCC(c3[nH]ncc3S(C)(=O)=O)C2)cn1 (centres undefined),6.5
16,COc1ccc(-c2nc(CNC3CCc4nc(C)nn4C3)no2)cc1 (centres undefined),-3.42
17,CCN(CC)Cc1ccc(C(=O)N2CCCC2Cn2cccn2)cc1 (centres undefined),-10.7
18,CSc1ccc(C(=O)N2CCOCC2c2c(C)n[nH]c2C)o1 (centres undefined),-10.3
19,O=C(c1cccc(Cn2ccnc2)c1)N1CCCC(n2cccn2)C1 (centres undefined),-0.603
20,CS(=O)(=O)c1cccc(C(=O)NCCCN2CCc3ccccc3C2)c1,-12.1
21,NC(=O)c1cccc(OCC(=O)N2CCCC(n3cccn3)C2)c1 (centres undefined),-13.5
22,CC(=O)NCCNC(=O)N(C)Cc1ccc2c(c1)OCCO2,-1.59

row,Structure (SMILES),cytotoxicity at 10 µM [%]
1,O=C(NCc1ccccn1)Nc1cc(C(F)(F)F)c[nH]c1=O,-2.87
2,CCOC(=O)c1sc2ccsc2c1CNC(=O)CC,-5.7
3,CCn1ccnc1CN1CCCN(C(=O)c2cccn2C)CC1,-8.93
4,Cc1cc(C)cc(NS(=O)(=O)c2cc3c(c(C(=O)O)c2)OCCO3)c1,0.289
5,CCOC[C@]12COC[C@H]1CN(Cc1cccc(OC)c1)C2,-75.9
6,Cn1ccnc1CN1CCC2(CC1)CN(Cc1cccnc1)C(=O)CO2,4
7,CN(C)CCCNCCC(Cc1ccccc1)C1CCOC(C)(C)C1 (centres undefined),-4.08
8,COC[C@@]12CCC[C@@H]1CN(C(=O)CN(C)C)C2,4.84
9,CCN(CC)Cc1nc2c(o1)CN(S(=O)(=O)c1cccs1)C2,-117
10,c1cnc(N2C[C@H]3CCN(CCN4CCCC4)C[C@H]3C2)cn1,-114
11,c1ccc(OCc2nnn3c2CN(c2ncccn2)CCC3)nc1,1.89
12,CCOCC1c2c(ncn2C)CCN1C(=O)c1cnc(C)cn1 (centres undefined),-108
13,c1cncc(N2CC[C@@H]3CN(CC4CC4)C[C@@H]3C2)c1,-4.74
14,CNC(=O)CN1CCCC12CCN(C(=O)c1ccoc1)CC2,6.53
15,CCOc1ccc2ccccc2c1CNCC1CCS(=O)(=O)C1 (centres undefined),-3.4
16,COCCNC(=O)[C@H]1C[C@@H]2CCN(Cc3nccs3)C[C@H]2O1,-68.2
17,c1cc(CN2C[C@H](OCC3CCOCC3)[C@H]3COC[C@H]32)co1,-4.8
18,NC(=O)C(c1ccc(F)cc1)N1CCN(CCO)CC1 (centres undefined),-5.46
19,CN(C)C(=O)CN1C[C@H]2CC[C@@H](C1)N(C(=O)CCn1cncn1)C2,-9.96
20,CNC(=O)[C@H]1C[C@H]2CN(C(=O)NC(C)C)C[C@@H]1O2,-99.8
21,CNC(=O)[C@H]1C[C@H]2CN(Cc3cccc(C)c3)C[C@@H]1O2,8.97
